This note sets out measurements from ChEMBL document CHEMBL3525900, “Pharmacokinetics, distribution, and metabolism of [14C]sunitinib in rats, monkeys, and humans” (Drug Metab Dispos, 2012).

Settings in all cases: in vivo
Data set [1] is described as follows: Drug excretion in feces of human treated with [14C]sunitinib at 50 mg, po administered as single dose by liquid scintillation counting.
Data set [2] is described as follows: Drug excretion in feces of male cynomolgus monkey treated with [14C]sunitinib at 6 mg/kg, po administered as single dose by liquid scintillation counting. Format: ADME, organism-based, Macaca fascicularis. Also noted: dose 6 mg/kg, dosed compound name [14C]Sunitinib, route oral. The gist of the method: (§1)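 Cynomolgus monkeys given one oral gavage dose of [14C]sunitinib L-malate, 6 mg/kg (37 µCi/kg). Urine collected at 0-4, 4-8 and 8-24 h, feces at 0-8 and 8-24 h, then both daily to 14 days; samples stored at -80 °C. Duplicate urine aliquots counted by liquid scintillation; homogenized feces combusted before counting.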

Data set [3] is described as follows: Drug excretion in feces of female cynomolgus monkey treated with [14C]sunitinib at 6 mg/kg, po administered as single dose by liquid scintillation counting. Format: ADME, organism-based, Macaca fascicularis. Also noted: dose 6 mg/kg, dosed compound name [14C]Sunitinib, route oral. The gist of the method: as §1

On to `CCNCC(O)NC(=O)c1c(C)[nH]c(/C=C2\C(=O)Nc3ccc(F)cc32)c1C` (stereo unspecified), for which the Compound recovery result is recorded as “metabolite_not_detected” in data set [1], 1% in data set [2] and 0.8% in data set [3].
For the molecule `CCN(CC)CCNC(=O)c1c(C)[nH]c(CC2C(=O)Nc3ccc(F)cc32)c1C` (stereo unspecified), the values for the Compound recovery result in data set [1], in data set [2] and in data set [3] were “metabolite_not_detected”, 1.5% and 1%, respectively.
